Test results taken from ChEMBL document CHEMBL4138117, “Pentapeptides for the treatment of small cell lung cancer: Optimisation by Nind-alkyl modification of the tryptophan side chain” (Eur J Med Chem, 2017).
Active and inactive are the calls of the source. The calls are words filed in the database; no cut-off is given here. *1 amine or outer side, *2 acyl side, *3 side chain or, on linkers, in order; H or OH if unused. Where a SMILES comes first, the peptide text is derived from it. [ ]: non-standard residue; d: D form. X1 = C=CC(C)(C)n1cc(C[C@@H](N[*:1])C(=O)[*:2])c2ccccc21; dTrp(1-Bu) = CCCCn1cc(C[C@@H](N)C(=O)O)c2ccccc21; dNMeF = CN[C@H](Cc1ccccc1)C(=O)O

Columns and labels:
[1] = Metabolic stability in CD1 mouse liver S9 fraction at 400 ug/ml after 1 to 3 hrs in presence of UDPGA, NADPH, GSH, PAPS by RP-HPLC method; type: ADME, subcellular
Summary of the method: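 Male CD-1 mouse liver S9 fraction incubated with peptide as in the plasma study, at 37 °C. Reaction started by adding a 1:1:1:1 cofactor mix made in 200 mM Tris pH 7.4 with 2 mM MgCl2; final levels NADPH 1 mM, UDPGA 0.5 mM, GSH 0.05 mM, PAPS 0.05 mg/ml. Aliquots at 0, 1, 2 and 3 h analysed by RP-HPLC.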

[2] = Drug metabolism in neat mouse plasma at 400 ug/ml by RP-HPLC method; type: ADME, cell-free; conditions: TDE = time-dependent effect
Summary of the method: (§1)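 Peptide added to neat mouse plasma at 400 µg/ml and held at 37 °C. Aliquots taken at 0, 3, 24 and 48 h and analysed by RP-HPLC on a C8 column. Parent and degradation product(s) reported as relative percentage; n = 3.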

[3] = Drug metabolism in mouse plasma at 400 ug/ml after 48 hrs by mass spectrophotometric method; type: ADME, cell-free
DMS-79 [4] = assay: Induction of apoptosis in human DMS79 cells assessed as chromatin condensation at 6 uM after 48 hrs by acridine orange/ethidium bromide staining-based inverted fluorescence microscopic method; type: functional, cell-based
Summary of the method: (§2)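 Cells seeded at 1 x 10^4 cells/well and treated with peptide at 6 µM final in complete medium for 48 h at 37 °C, 5% CO2, with an untreated control. Then 1:1 AO/EB mix (100 µg/ml of each dye in PBS) added and cells viewed by inverted fluorescence microscopy at 10x.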

NCI-H69 [5] = assay: Induction of apoptosis in human H69 cells assessed as cell shrinkage at 6 uM after 48 hrs by acridine orange/ethidium bromide staining-based inverted fluorescence microscopic method; type: functional; summary of the method: as §2
DMS-79 [6] = assay: Induction of apoptosis in human DMS79 cells assessed as cell shrinkage at 6 uM after 48 hrs by acridine orange/ethidium bromide staining-based inverted fluorescence microscopic method; type: functional; summary of the method: as §2
DMS-79 [7] = assay: Induction of apoptosis in human DMS79 cells assessed as increase in necrotic cells at 6 uM after 48 hrs by acridine orange/ethidium bromide staining-based inverted fluorescence microscopic method; type: functional, cell-based; summary of the method: as §2
[8] = Retention time of the compound in mouse plasma at 400 ug/ml after 48 hrs by RP-HPLC method; type: ADME, cell-free; summary of the method: as §1
NCI-H69 [9] = assay: Induction of apoptosis in human H69 cells assessed as increase in necrotic cells at 6 uM after 48 hrs by acridine orange/ethidium bromide staining-based inverted fluorescence microscopic method; type: functional, cell-based; summary of the method: as §2
DMS-79 [10] = assay: Induction of apoptosis in human DMS79 cells assessed as increase in late apoptotic cells at 6 uM after 48 hrs by acridine orange/ethidium bromide staining-based inverted fluorescence microscopic method; type: functional, cell-based; summary of the method: as §2
NCI-H69 [11] = assay: Induction of apoptosis in human H69 cells assessed as chromatin condensation at 6 uM after 48 hrs by acridine orange/ethidium bromide staining-based inverted fluorescence microscopic method; type: functional, cell-based; summary of the method: as §2
NCI-H69 [12] = assay: Induction of apoptosis in human H69 cells assessed as increase in late apoptotic cells at 6 uM after 48 hrs by acridine orange/ethidium bromide staining-based inverted fluorescence microscopic method; type: functional, cell-based; summary of the method: as §2
DMS-79 [13] = assay: Induction of apoptosis in human DMS79 cells assessed as loss of plasma membrane integrity at 6 uM after 48 hrs by acridine orange/ethidium bromide staining-based inverted fluorescence microscopic method; type: functional, cell-based; summary of the method: as §2
[14] = Retention time of the compound in mouse plasma at 400 ug/ml measured immediately after compound addition by RP-HPLC method; type: ADME, cell-free; summary of the method: as §1
[15] = Retention time of the compound in mouse plasma at 400 ug/ml after 24 hrs by RP-HPLC method; type: ADME, cell-free; summary of the method: as §1
NCI-H69 [16] = assay: Induction of apoptosis in human H69 cells assessed as loss of plasma membrane integrity at 6 uM after 48 hrs by acridine orange/ethidium bromide staining-based inverted fluorescence microscopic method; type: functional, cell-based; summary of the method: as §2
[17] = Retention time of the compound in mouse plasma at 400 ug/ml after 3 hrs by RP-HPLC method; type: ADME, cell-free; summary of the method: as §1
DMS-79 [18] = assay: Induction of apoptosis in human DMS79 cells assessed as early apoptotic cells at 2 uM after 24 hrs by Annexin V/SYTOX Blue staining-based flow cytometric method (reference value: 6.4 +/- 0.4%); type: functional
[19] = Drug metabolism in mouse plasma assessed as formation of (3R,6R,9S,12R,15S)-3,9-dibenzyl-6-((1H-indol-3-yl)methyl)-12-((1-butyl-1H-indol-3-yl)methyl)-15-isobutyl-4,7,10,13-tetraoxo-2,5,8,11,14-pentaazahexadecan-16-oic acid at 400 ug/ml after 3 to 48 hrs by RP-HPLC method
DMS-79 [20] = assay: Induction of apoptosis in human DMS79 cells assessed as early apoptotic cells at 6 uM after 24 hrs by Annexin V/SYTOX Blue staining-based flow cytometric method (reference value: 6.4 +/- 0.4%); type: functional
DMS-79 [21] = assay: Induction of apoptosis in human DMS79 cells assessed as late apoptotic cells at 6 uM after 24 hrs by Annexin V/SYTOX Blue staining-based flow cytometric method (reference value: 28.6 +/- 8.2%); type: functional
DMS-79 [22] = assay: Induction of apoptosis in human DMS79 cells assessed as necrotic cells at 6 uM after 24 hrs by Annexin V/SYTOX Blue staining-based flow cytometric method (reference value: 3.3 +/- 0.6%); type: functional
[23] = Drug metabolism in mouse plasma assessed as formation of (3R,6R,9S,12R,15S)-3,9-dibenzyl-6,12-bis((1-butyl-1H-indol-3-yl)methyl)-15-isobutyl-4,7,10,13-tetraoxo-2,5,8,11,14-pentaazahexadecan-16-oic acid at 400 ug/ml after 48 hrs by mass spectrophotometric method; type: ADME, cell-free
DMS-79 [24] = assay: Induction of apoptosis in human DMS79 cells assessed as viable cells at 2 uM after 24 hrs by Annexin V/SYTOX Blue staining-based flow cytometric method (reference value: 61.7 +/- 9.1%); type: functional; conditions: DMS-79, 24 h, read-out: Activity
DMS-79 [25] = assay: Induction of apoptosis in human DMS79 cells assessed as viable cells after 24 hrs by Annexin V/SYTOX Blue staining-based flow cytometric method; type: functional, cell-based
DMS-79 [26] = assay: Induction of apoptosis in human DMS79 cells assessed as viable cells at 6 uM after 24 hrs by Annexin V/SYTOX Blue staining-based flow cytometric method (reference value: 61.7 +/- 9.1%); type: functional; conditions: DMS-79, 24 h, read-out: Activity
DMS-79 [27] = assay: Induction of apoptosis in human DMS79 cells assessed as late apoptotic cells at 2 uM after 24 hrs by Annexin V/SYTOX Blue staining-based flow cytometric method (reference value: 28.6 +/- 8.2%); type: functional
DMS-79 [28] = assay: Induction of apoptosis in human DMS79 cells assessed as necrotic cells at 2 uM after 24 hrs by Annexin V/SYTOX Blue staining-based flow cytometric method (reference value: 3.3 +/- 0.6%); type: functional
[29] = Drug level in mouse plasma treated with (S)-2-((3R,6R,9S,12R)-3,9-dibenzyl-6,12-bis((1-butyl-1H-indol-3-yl)methyl)-4,7,10-trioxo-2,5,8,11-tetraazatridecanamido)-4-methylpentanamide at 400 ug/ml after 3 to 48 hrs by RP-HPLC method; type: ADME, cell-free; summary of the method: as §1
NCI-H69 [30] = assay: Cytotoxicity against human H69 cells assessed as decrease in cell viability after 48 hrs by resazurin dye-based assay; type: functional; conditions: NCI-H69, 48 h
Summary of the method: (§3)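 H69 and DMS79 suspension cells grown in 10% FBS/RPMI-1640 at 37 °C, 5% CO2. Seeded at 1 x 10^4 cells/well in triplicate and given peptide the same day at 0.1–30 µM final, diluted in 50% FBS/saline. After 48 h, resazurin (0.125 mg/ml in PBS) added for 5 h, then fluorescence read and % viability calculated. Three independent repeats; IC50 taken from dose-response curves.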

[31] = Drug level in mouse plasma treated with (S)-2-((3R,6R,9S,12R)-3,9-dibenzyl-6,12-bis((1-butyl-1H-indol-3-yl)methyl)-4,7,10-trioxo-2,5,8,11-tetraazatridecanamido)-4-methylpentanamide at 400 ug/ml after 48 hrs by mass spectrophotometric method; type: ADME, cell-free
DMS-79 [32] = assay: Cytotoxicity against human DMS79 cells assessed as decrease in cell viability after 48 hrs by resazurin dye-based assay; type: functional; conditions: DMS-79, 48 h; summary of the method: as §3
[33] = Metabolic stability in neat mouse plasma assessed as parent compound remaining at 400 ug/ml after 48 hrs by RP-HPLC method; type: ADME, cell-free; conditions: read-out: Stability; summary of the method: as §1
[34] = Metabolic stability in neat mouse plasma assessed as parent compound remaining at 400 ug/ml after 3 hrs by RP-HPLC method; type: ADME, cell-free; conditions: read-out: Stability; summary of the method: as §1

Stability [1] | Drug metabolism [2] | Drug metabolism [3] | Retention_time [8] [min] | Retention_time [14] [min] | Retention_time [15] [min] | Retention_time [17] [min] | SMILES | Activity (DMS-79 [4]) | Activity (NCI-H69 [5]) | Activity (DMS-79 [6]) | Activity (DMS-79 [7]) | Activity (NCI-H69 [9]) | Activity (DMS-79 [10]) | Activity (NCI-H69 [11]) | Activity (NCI-H69 [12]) | Activity (DMS-79 [13]) | Activity (NCI-H69 [16]) | IC50 (NCI-H69 [30]) [µM] | IC50 (DMS-79 [32]) [µM] | further results
Stable | Tde |  | 25.23 | 25 | 25.26 | 25.29 | CCCCn1cc(C[C@@H](NC(=O)[C@H](Cc2ccccc2)NC(=O)[C@@H](Cc2c[nH]c3ccccc23)NC(=O)[C@@H](Cc2ccccc2)NC)C(=O)N[C@@H](CC(C)C)C(N)=O)c2ccccc21 (H-[dNMeF][dW]F[dTrp(1-Bu)]L-NH2) | Active | Active | Active | Active | Active | Active | Active | Active | Active | Active |  |  | Activity (DMS-79 [18]): 8%; Drug metabolism [19]: Metabolite_Detected; Activity (DMS-79 [20]): 1.9%; Activity (DMS-79 [21]): 95.5%; Activity (DMS-79 [22]): 1.6%; Drug metabolism [23]: Metabolite_Detected; viability at 2 µM (DMS-79 [24]): 53.3%; Activity (DMS-79 [25]): Dose-dependent effect; viability at 6 µM (DMS-79 [26]): 1%; Activity (DMS-79 [27]): 36.4%; Activity (DMS-79 [28]): 2.3%
 | Tde | Metabolite_Detected | 24.86 | 24.62 | 24.86 | 24.89 | C=CC(C)(C)n1cc(C[C@@H](NC(=O)[C@H](Cc2ccccc2)NC(=O)[C@@H](Cc2c[nH]c3ccccc23)NC(=O)[C@@H](Cc2ccccc2)NC)C(=O)N[C@@H](CC(C)C)C(N)=O)c2ccccc21 (H-[dNMeF][dW]F[X1]L-NH2) |  |  |  |  |  |  |  |  |  |  | 2.84 | 4.37 | remaining at 48 h, 400 ug/ml [33]: 35.9%; remaining at 3 h, 400 ug/ml [34]: 87.8%

More lines, now with the values behind:

SMILES | Stability [1] | Drug metabolism [2] | Drug metabolism [3] | Retention_time [8] [min] | Retention_time [14] [min] | Retention_time [15] [min] | Retention_time [17] [min] | Activity (DMS-79 [4]) | Activity (NCI-H69 [5]) | Activity (DMS-79 [6]) | Activity (DMS-79 [7]) | Activity (NCI-H69 [9]) | Activity (DMS-79 [10]) | Activity (NCI-H69 [11]) | Activity (NCI-H69 [12]) | Activity (DMS-79 [13]) | Activity (NCI-H69 [16]) | IC50 (NCI-H69 [30]) [µM] | IC50 (DMS-79 [32]) [µM] | further results
CCCCn1cc(C[C@@H](NC(=O)[C@H](Cc2ccccc2)NC(=O)[C@@H](Cc2cn(CCCC)c3ccccc23)NC(=O)[C@@H](Cc2ccccc2)NC)C(=O)N[C@@H](CC(C)C)C(N)=O)c2ccccc21 (H-[dNMeF][dTrp(1-Bu)]F[dTrp(1-Bu)]L-NH2) | Stable | Tde | Metabolite_Notdetected | 27.94 | 27.53 | 27.94 | 27.93 | Active | Active | Active | Active | Active | Active | Active | Active | Active | Active |  |  | 
CCCCn1cc(C[C@@H](NC(=O)[C@H](Cc2ccccc2)NC(=O)[C@@H](Cc2c[nH]c3ccccc23)NC(=O)[C@@H](Cc2ccccc2)NC)C(=O)N[C@@H](CC(C)C)C(=O)O)c2ccccc21 (H-[dNMeF][dW]F[dTrp(1-Bu)]L-OH) |  |  | Metabolite_Notdetected | 25.27 | 25.36 | 25.29 | 25.3 |  |  |  |  |  |  |  |  |  |  | > 30 | > 30 | Drug metabolism [29]: Metabolite_Detected; Drug metabolism [31]: Metabolite_Detected
CN[C@H](Cc1ccccc1)C(=O)N[C@H](Cc1c[nH]c2ccccc12)C(=O)N[C@@H](Cc1ccccc1)C(=O)N[C@H](Cc1c[nH]c2ccccc12)C(=O)N[C@@H](CC(C)C)C(N)=O (H-[dNMeF][dW]F[dW]L-NH2) |  |  |  |  |  |  |  |  |  |  |  |  |  |  |  |  |  | 30.7 | 23 | 
